Holding throughout (assay type): functional
The test system of assay [1] is Rattus norvegicus. The experiment in a line: Inhibition of Zymosan-induced rat's paw edema(ZPE) after peroral administration of 100 mg/kg dose. The conditions noted are these: route oral. The procedure, abridged: (§1)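 Male Wistar rats (about 150 g) were dosed orally with compound suspended in 5% arabic gum, 1 h before a subplantar hind-paw injection of 0.1 mL saline. The irritant was 1% zymosan for 33 or 1% λ-carrageenin for 34. Paw volume was measured by plethysmograph before dosing and at 4 h (zymosan) or 3 h (carrageenin). Swelling is relative to initial volume, as mean ± SEM. % inhibition is versus the control group's mean swelling.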

Assay [2] relates to Rattus norvegicus. Briefly: Antiinflammatory activity on Carrageenan rat's paw edema(CPE) after peroral administration of 100 mg/kg dose with control swelling of 71.9%. The conditions noted are these: route oral. Background: Carrageenan injected into the paw causes an acute inflammation.
The test system of assay [3] is Rattus norvegicus. The experiment in a line: Compound was tested for the inhibition of rat reversed passive Arthus pleurisy after peroral administration of 100 mg/kg dose at 1.19*10e6 no of cells with 7.4*10e6 cells of control. The conditions noted are these: route oral. The procedure, abridged: (§2)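 Male Wistar rats (about 250 g) were given compound orally before the antiserum. Under ether anesthesia, 0.2 mL rabbit anti-egg albumin antiserum was injected intrapleurally. After 30 min, egg albumin (15 mg/100 g body weight in 0.1 mL saline) was given iv. Rats were killed 4.5 h later and the thoracic cavity was rinsed with 5 mL saline. Exudate volume and infiltrated cell number were measured, with inhibition % versus controls as mean ± SEM.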

In assay [4] the test system is Rattus norvegicus. The experiment in a line: Inhibition of carrageenan-induced rat's paw edema (CPE) after peroral administration of 100 mg/kg dose. The conditions noted are these: route oral. The gist of the method: as §1
The subject of assay [5] is Rattus norvegicus. Briefly: Compound was tested for the inhibition of rat reversed passive Arthus pleurisy after peroral administration of 100 mg/kg dose at 0.28 mL of exudate volume with 0.82 mL of control (injected intrapleurally). The conditions noted are these: route oral. The procedure, abridged:
as §2

The test system of assay [6] is Rattus norvegicus. The experiment in a line: Antiinflammatory activity on Zymosan-induced rat's paw edema(ZPE) after peroral administration of 100 mg/kg dose with control swelling of 72.9%. As to conditions: route oral. The gist of the method: (§3)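 Male Wistar rats weighing about 150 g were dosed orally with compound suspended in 5% arabic gum. 1 h later, 1% zymosan in 0.1 mL saline was injected subplantarly into the hind paw. Paw volume was measured by plethysmograph before dosing and 4 h after zymosan, with edema as the volume difference. Inhibition % was derived from mean swelling versus the control group.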

The subject of assay [7] is Rattus norvegicus. Briefly: Antiinflammatory activity on Zymosan-induced rat's paw edema(ZPE) after peroral administration of 100 mg/kg dose with control swelling of 69.5%. The conditions noted are these: route oral. The gist of the method: as §3
For assay [8], the system named is Rattus norvegicus. Briefly: Compound was tested for the inhibition of rat reversed passive Arthus pleurisy after peroral administration of 100 mg/kg dose at 0.64 mL of exudate volume with 0.79 mL of control (injected intrapleurally). The conditions noted are these: route oral. The gist of the method: as §2
Assay [9] concerns Rattus norvegicus. The experiment in a line: Compound was tested for the inhibition of rat reversed passive Arthus pleurisy after peroral administration of 100 mg/kg dose at 3.77*10e6 no of cells with 3.86*10e6 cells of control. The conditions noted are these: route oral. The procedure, abridged: (§4)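 Male Wistar rats (about 250 g) under ether received 0.2 mL rabbit anti-egg-albumin antiserum intrapleurally. Thirty min later they got 15 mg EA/100 g body weight in 0.1 mL saline iv. Compounds were given orally beforehand. Rats were killed 4.5 h after induction and the thoracic cavity rinsed with 5 mL saline. Exudate volume and infiltrated cell count were read as mean ± SE. % inhibition is versus control.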

The test system of assay [10] is Rattus norvegicus. The experiment in a line: Antiinflammatory activity on Carrageenan rat's paw edema(CPE) after peroral administration of 100 mg/kg dose with control swelling of 63.7%. The conditions noted are these: route oral.
The test system of assay [11] is Rattus norvegicus. Briefly: Antiinflammatory activity on Zymosan-induced rat's paw edema(ZPE) after peroral administration of 100 mg/kg dose with control swelling of 71.7%. The conditions noted are these: route oral. The procedure, abridged: as §3
For assay [12], the system named is Rattus norvegicus. Briefly: Compound was tested for the inhibition of rat reversed passive Arthus pleurisy after peroral administration of 100 mg/kg dose at 0.72 mL of exudate volume with 0.54 mL of control (injected intrapleurally). As to conditions: route oral. The procedure, abridged:
as §2

For assay [13], the system named is Rattus norvegicus. Briefly: Antiinflammatory activity on Carrageenan rat's paw edema(CPE) after peroral administration of 100 mg/kg dose with control swelling of 64.2%. The conditions noted are these: route oral.
Assay [14] concerns Rattus norvegicus. The experiment in a line: Compound was tested for the inhibition of rat reversed passive Arthus pleurisy after peroral administration of 100 mg/kg dose at 3.82*10e6 no of cells with 3.62*10e6 cells of control. As to conditions: route oral. The gist of the method:
as §4

Assay [15] relates to Rattus norvegicus. The experiment in a line: Compound was tested for the inhibition of rat reversed passive Arthus pleurisy after peroral administration of 10 mg/kg dose at 0.44 mL of exudate volume with 0.55 mL of control (injected intrapleurally). As to conditions: route oral. The gist of the method:
as §2

Assay [16] relates to Rattus norvegicus. The experiment in a line: Compound was tested for the inhibition of rat reversed passive Arthus pleurisy after peroral administration of 3 mg/kg dose at 0.59 mL of exudate volume with 0.55 mL of control (injected intrapleurally). The conditions noted are these: route oral. The gist of the method: as §4
Assay [17] relates to Rattus norvegicus. Briefly: Compound was tested for the inhibition of rat reversed passive Arthus pleurisy after peroral administration of 10 mg/kg dose at 3.2*10e6 no of cells with 2.77*10e6 cells of control. The conditions noted are these: route oral. The gist of the method:
as §2

For assay [18], the system named is Rattus norvegicus. Briefly: Compound was tested for the inhibition of rat reversed passive Arthus pleurisy after peroral administration of 3 mg/kg dose at 4.01*10e6 no of cells with 2.77*10e6 cells of control. As to conditions: route oral. The procedure, abridged: as §4
In assay [19] the test system is Rattus norvegicus. The experiment in a line: Antiinflammatory activity on Zymosan-induced rat's paw edema(ZPE) after peroral administration of 3 mg/kg dose with control swelling of 55.1%. The conditions noted are these: route oral. The procedure, abridged: as §3
In assay [20] the test system is Rattus norvegicus. Briefly: Antiinflammatory activity on Zymosan-induced rat's paw edema(ZPE) after peroral administration of 10 mg/kg dose with control swelling of 55.1%. The conditions noted are these: route oral. The procedure, abridged: as §3
The test system of assay [21] is Rattus norvegicus. Briefly: Compound was tested for the inhibition of Zymosan-induced rat's paw edema(ZPE) after peroral administration of 3 mg/kg dose. As to conditions: route oral. The procedure, abridged:
as §3

Assay [22] has as its system Rattus norvegicus. Briefly: Compound was tested for the inhibition of Carrageenan rat's paw edema(CPE) after peroral administration of 10 mg/kg dose. As to conditions: Rattus norvegicus, po.
The subject of assay [23] is Rattus norvegicus. The experiment in a line: Compound was tested for the inhibition of Zymosan-induced rat's paw edema(ZPE) after peroral administration of 30 mg/kg dose. As to conditions: route oral. The gist of the method:
as §3

For assay [24], the system named is Rattus norvegicus. Briefly: Compound was tested for the inhibition of Zymosan-induced rat's paw edema(ZPE) after peroral administration of 10 mg/kg dose. The conditions noted are these: po. The procedure, abridged:
as §3

The subject of assay [25] is Rattus norvegicus. Briefly: Antiinflammatory activity on Zymosan-induced rat's paw edema(ZPE) after peroral administration of 100 mg/kg dose with control swelling of 55.1%. The conditions noted are these: route oral. The gist of the method: as §3
The subject of assay [26] is Rattus norvegicus. The experiment in a line: Compound was tested for the inhibition of arachidonic acid-induced rat's paw edema(APE) after peroral administration of 10 mg/kg dose with control swelling of 51.6%. As to conditions: route oral. The procedure, abridged:
(§5)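 Test: arachidonic acid paw edema in male Wistar rats of about 150 g. Oral dosing in 5% arabic gum came 1 h before subplantar injection of 1% arachidonic acid sodium salt in 0.1 mL saline into the hind paw. Plethysmograph paw volume was read before dosing and 1 h post-irritant, and edema = volume difference. % inhibition was taken from mean swelling against controls.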

Assay [27] concerns Rattus norvegicus. The experiment in a line: Compound was tested for the inhibition of arachidonic acid-induced rat's paw edema(APE) after peroral administration of 10 mg/kg dose. The conditions noted are these: route oral. The procedure, abridged: as §5
The test system of assay [28] is Rattus norvegicus. Briefly: Compound was tested for the inhibition of Carrageenan rat's paw edema(CPE) after peroral administration of 3 mg/kg dose. As to conditions: route oral.
Assay [29] relates to Rattus norvegicus. The experiment in a line: Antiinflammatory activity on Carrageenan rat's paw edema(CPE) after peroral administration of 3 mg/kg dose with control swelling of 75.8%. As to conditions: route oral.
The subject of assay [30] is Rattus norvegicus. Briefly: Antiinflammatory activity on Carrageenan rat's paw edema(CPE) after peroral administration of 10 mg/kg dose with control swelling of 75.8%. As to conditions: route oral.

Usually inhibition in vivo stands for the change of the read-out against control, counted positive when it falls.

As to `Cc1cnccc1NC(=O)c1c(O)c2cccnc2n(-c2ccccc2)c1=O`, the inhibition in vivo at 100 mg/kg is 26.9% in the assay with Rattus norvegicus [1], 83.9% in the assay on Rattus norvegicus [3], 8.8% in the assay on Rattus norvegicus [4] and 65.9% in the assay with Rattus norvegicus [5]. In addition, the Swelling is 64.6% with Rattus norvegicus [2] and 53.3% with Rattus norvegicus [6].
For `O=C(Nc1nccs1)c1c(O)c2cccnc2n(-c2ccccc2)c1=O`, the inhibition in vivo at 100 mg/kg in the assay on Rattus norvegicus [1] was 4.6%; with Rattus norvegicus [4] it was 2.5%; in the assay with Rattus norvegicus [8], 18.1%; with Rattus norvegicus [9] it was 15.4%. Moreover, the Swelling with Rattus norvegicus [7] is given as 66.3%; in the assay on Rattus norvegicus [10], 69.9%.
Regarding `CCCCNC(=O)c1c(O)c2cccnc2n(-c2ccccc2)c1=O`, the inhibition in vivo at 100 mg/kg in the assay with Rattus norvegicus [1] is 12.8%; with Rattus norvegicus [4], 20.4%; with Rattus norvegicus [12] it was -36.7%; in the assay on Rattus norvegicus [14], 7.7%. For the same compound, the Swelling turned out to be 62.5% with Rattus norvegicus [11] and 51.1% with Rattus norvegicus [13].
As to `COc1ccc2c(c1)c(CC(=O)O)c(C)n2C(=O)c1ccc(Cl)cc1` [INDOMETHACIN], the inhibition in vivo at 10 mg/kg with Rattus norvegicus [15] is 23.9%; with Rattus norvegicus [17], -20.9%. In addition, the inhibition in vivo at 3 mg/kg was -8.7% with Rattus norvegicus [16] and -60.2% in the assay with Rattus norvegicus [18].
Regarding `CN1C(C(=O)Nc2ccccn2)=C(O)c2ccccc2S1(=O)=O` [PIROXICAM], the Swelling came to 53.9% in the assay with Rattus norvegicus [19]; 61.7% in the assay with Rattus norvegicus [20]; 50.3% in the assay with Rattus norvegicus [25]; 42.7% with Rattus norvegicus [26]; 34.4% in the assay with Rattus norvegicus [29]; 25.8% in the assay on Rattus norvegicus [30]. Besides, the inhibition in vivo at 3 mg/kg in the assay with Rattus norvegicus [21] turned out to be 2.2%; with Rattus norvegicus [28], 54.6%. Also, the inhibition in vivo at 10 mg/kg with Rattus norvegicus [22] was determined as 66%; with Rattus norvegicus [24] it was 9.4%; with Rattus norvegicus [27], 17.2%. The inhibition in vivo at 30 mg/kg in the assay with Rattus norvegicus [23] came out at 8.7%.

(Values after ChEMBL document CHEMBL1126267, “A novel synthesis and potent antiinflammatory activity of 4-hydroxy-2(1H)-oxo-1-phenyl-1,8-naphthyridine-3-carboxamides” (1992).)
